Screening results as filed in PubChem BioAssay.
In the library only some 2.9% were active in any assay of this set; here they are far more common.
Cneo AK release – Cryptococcus neoformans lysis via adenylate kinase release; lysis activity, % at 15 µM; hit rate 0.2% among 360,000; AID 651654; C. neoformans lysis, adenylate kinase release luminescence, 4 h; normalised: neutral wells 0, clomiphene wells 100;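 active = mean lysis activity across replicates of at least 80%, whatever share of replicates individually reach that level; inactive = mean lysis activity below 80%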
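Schedule: static 4 h at 37 °C with compound, 1 h detection; system: C. neoformans cells; benchmarks: Clomiphene as positive control; buffer or medium: fresh YPD medium; measure: luminescence rise reflecting yeast cell lysis; measured by: luminescent adenylate kinase detection reagent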
PglD inh – PglD (C. jejuni) enzyme inhibition; purified PglD enzyme, DTNB colorimetric CoA detection; inhibition, % at 12.5 µM; hit rate 0.098% among 360,000; AID 602405; in the data active = inhibition above about 16%, passing the limit was not always enough
FGF22 binding – shifts melting point of recombinant human FGF22; recombinant FGF22 thermal shift, SYPRO orange fluorescence; percent of sucrose octasulfate shift, DMSO zero; activity (Tm shift, normalised), % at 9.99 µM; hit rate 1.5% among 340,000; AID 651658;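 active = mean Tm shift, scaled 0 neutral to 100 positive control, at about 1.3% or above, every replicate too, limit read from the data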
Target sequence (Q9HCT0 whole entry, looked up): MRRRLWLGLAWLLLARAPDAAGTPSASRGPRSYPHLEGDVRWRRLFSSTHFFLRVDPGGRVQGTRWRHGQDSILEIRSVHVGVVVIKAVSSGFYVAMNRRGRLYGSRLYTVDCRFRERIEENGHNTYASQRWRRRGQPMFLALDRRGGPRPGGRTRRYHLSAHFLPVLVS
Vif inh – inhibitors of HIV Vif. inhibition, % at 7.49 µM. HEK293T cells, Vif self-association by quenched fluorescence, imaging, 24 h. hit rate 0.35% among 340,000; in the data active = inhibition above about 50%, passing the limit was not always enough
rRNA inh HTS – inhibits bacterial ribosomal RNA function over humanized ribosomes | E. coli WT GFP vs humanized-ribosome RFP mutants, fluorescence, 24 h; hits give low values; DMSO median 0, no signal -100 | GFP signal change (wild-type ribosome), % (no concentration beside the values) | hit rate 1.6% among 350,000 | AID 720706;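 active = significant combined selectivity score with lowered wild-type GFP, culture density cut under 30%, mutant RFP and density less affected; inactive = any of these conditions unmet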
PGC1a acetyl inh – PGC1a acetylation modulation, inhibitor mode. U2OS PGC1a acetylation, AlphaScreen anti-acetyl-lysine; with virally co-expressed GCN5 acetyltransferase. inhibition, % at 15.6 µM. hit rate 0.17% among 350,000;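 active = every replicate shows inhibition of at least 40%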;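 note: 0% = neutral control wells and 100% = positive control wells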
* marks the source's active call; other numbers are inactive results; . = not tested or not shown; ! = not active in a repeat.

SMILES	Cneo AK release	PglD inh	FGF22 binding	Vif inh	rRNA inh HTS	PGC1a acetyl inh
CCCNC(=O)[C@H]1[C@H](CO)[C@H]2Cn3c(cccc3=O)[C@@H]1N2C(=O)Nc1cc(F)ccc1F	88*	1	0	.	2	.
C[C@H]1CCCCO[C@@H](CN(C)CC2CCCCC2)[C@@H](C)CN([C@@H](C)CO)C(=O)c2cc(NC(=O)Nc3ccc4c(c3)OCO4)ccc2O1	3	-1	1.7*	.	-13	-26
COC(=O)c1ccccc1N=Nc1c(C)n[nH]c1C	.	.	0	-7	-7	7
COc1ccc(CNC(=O)C[C@H]2C=C[C@H](NC(=O)Nc3ccc4c(c3)OCO4)[C@H](CO)O2)cc1	-2	2	0	.	-6	0
COc1ccccc1NS(=O)(=O)c1cccc(NC(=O)Nc2ccccc2)c1	-2	-1	0	-1	-11	-10
CC(=O)N1CC(=O)N2[C@H](CO)[C@@H](c3ccc(-c4ccccc4)cc3)[C@@H]2C1	.	.	.	.	4	.
Cc1ccccc1CSc1nnc(-c2cccs2)n1Cc1ccco1	-1	-6	.	-9	.	-22
CCN(C(=O)Cc1c(C(=O)O)n(C)c2ccccc12)c1ccc(F)cc1	.	.	43*	5	10	-7
C[C@@H]1CN([C@H](C)CO)C(=O)c2cc(NS(=O)(=O)c3cn(C)cn3)ccc2O[C@@H]1CN(C)Cc1ccccc1	6	-1	0	.	3	.
COc1ccc2[nH]cc(CCNS(=O)(=O)c3ccc(NC(C)=O)cc3)c2c1	10	1	0	6	-3	3
Cc1cc(C)cc(NC(=O)Nc2cc(S(=O)(=O)N(C)C)ccc2C)c1	-1	-1	0	-9	-23*	3
O=C(Nc1ccccc1F)N1CC(=O)N2[C@H](CO)[C@H](c3ccc(-c4cccnc4)cc3)[C@@H]2C1	.	.	.	.	6	10
CCc1nnc(NS(=O)(=O)c2ccc(NC(=O)c3cc(Cl)ccc3Cl)cc2)s1	.	.	42	2	-49	.
COc1ccc(Cl)cc1NC(=O)CN(C)C(=O)c1sc2ccccc2c1Cl	1	-4	0	-3	-1	-12
C=CCNC(=S)N/N=C/c1cccc([N+](=O)[O-])c1	12	-4	43*	6	-2	-17
Cc1ccc(C(=O)NNC(=O)Cn2nnc3ccccc32)cc1	-2	8	0	1	-31*	10
Cc1ccc(S(=O)(=O)N(C)C[C@H]2OCCCC[C@H](C)Oc3ccc(NC(=O)NC(C)C)cc3C(=O)N([C@H](C)CO)C[C@@H]2C)cc1	2	-3	.	.	-6	5
CO[C@@H]1CN(C)C(=O)c2ccc(NS(=O)(=O)c3ccccc3F)cc2OC[C@H](C)NC[C@@H]1C	2	2	0	.	5	-1
O=C(C[C@H]1C=C[C@@H](NS(=O)(=O)c2ccc(F)cc2)[C@@H](CO)O1)NCc1ccncn1	-1	-2	0	.	3	-4
CCC(CO)Oc1cc(NCc2cccc(Cl)c2)c2ncn(C(C)C)c2c1 (stereo not drawn)	1	-2	.	-3	-22*	-12
NS(=O)(=O)c1ccc(NC(=O)C(Sc2ccccc2)c2ccccc2)cc1 (stereo not drawn)	0	3	1.4*	-2	-50	.
CO[C@H]1O[C@H](CO)[C@@H](OC(=O)Nc2ccccc2)[C@H](OC(=O)Nc2ccc3c(c2)OCO3)[C@@H]1OC(=O)Nc1ccc2c(c1)OCO2	100*	2	-1	.	.	-8
Fc1ccc(F)c(C2=NNC(=NCC3CCCO3)SC2)c1 (stereo not drawn)	.	.	43*	7	-14	.
O=C(O)c1ccc(N2C(=O)c3ccccc3C2=O)cc1[N+](=O)[O-]	-1	2	43*	3	2	-7
NS(=O)(=O)c1ccc(Nc2nc(-c3cccc([N+](=O)[O-])c3)cs2)cc1	0	5	0	-13	-27*	-1
SMILES	Cneo AK release	PglD inh	FGF22 binding	Vif inh	rRNA inh HTS	PGC1a acetyl inh
CCC(=O)Nc1ccc2c(c1)OC[C@H](C)N(Cc1cccc(F)c1)C[C@H](C)[C@@H](OC)CN(C)C2=O	-2	-6	0	.	-3	-6
CC(C)(C)c1nc(SCC(=O)N2CC(=O)Nc3ccccc32)c2ccccc2n1	.	.	44*	-1	17	.
Cc1ccc(S(=O)(=O)N[C@@H]2C=C[C@H](CC(=O)N3CCC(Cc4ccccc4)CC3)O[C@@H]2CO)cc1	76	0	0	.	0	19
CC(C)NC(=O)N(C)C[C@@H]1Oc2ncc(-c3ccccc3F)cc2C(=O)N([C@H](C)CO)C[C@@H]1C	1	3	0	.	3	10
Cc1nc(-c2ccc(O)c(O)c2)cs1	-3	1	.	67*	.	-12
COC(=O)c1cccc(NC(=O)c2ccc(S(=O)(=O)N(C)c3ccccc3OC)cc2)c1	-6	-1	.	-3	-13	-7
C[C@@H]1CN([C@@H](C)CO)C(=O)c2cc(NC(=O)CCN3CCOCC3)ccc2O[C@H]1CN(C)C(=O)Nc1cccc2ccccc12	41	2	-1	.	4	4
Cc1noc(C)c1NC(=O)N(C)C[C@H]1Oc2ccc(NS(C)(=O)=O)cc2C(=O)N([C@@H](C)CO)C[C@@H]1C	1	6	0	.	3	8
COc1ccc(NC(=O)CN2CCc3ccccc3C2)c(OC)c1	-1	-4	0	1	-10	.
COc1ccc(OC)c(NC(=O)COC(=O)Cc2ccc(-c3ccccc3)cc2)c1	-3	-4	.	12	.	-4
CSc1nsc(NC(=O)OCc2ccc(Cl)cc2)n1	-2	-7	0	-1	-40	.
O=C(CCC(=O)c1ccc(F)cc1)Nc1cccc(S(=O)(=O)Nc2cccc(Cl)c2)c1	.	.	0	-10	-41*	.
C[C@H](CO)N1C[C@H](C)[C@H](CN(C)Cc2cccnc2)Oc2ncc(C#CC3(O)CCCC3)cc2C1=O	98*	-10	0	.	2	-12
Cc1csc2ncc(C(=O)Nc3ccc(C(F)(F)F)cc3)c(=O)n12	-2	-2	0	5	2	5
Clc1ccc(-c2nnc(CNC3CC3)o2)cc1	.	.	43*	0	13	19
CCOC(=O)C1CCCN(C(=O)/C=C/c2ccc(Cl)cc2)C1 (stereo not drawn)	.	.	0	4	-5	.
C[C@@H]1CN([C@H](C)CO)C(=O)c2cc(NS(=O)(=O)c3ccc(Cl)cc3)ccc2O[C@H]1CN(C)C(=O)Nc1ccc2c(c1)OCO2	-10	1	1	.	-2	3
CC(=C/c1ccccc1)/C=N/N1CCN(Cc2ccc(C)cc2)CC1	3	0	0	4	-25*	4
COC(=O)N/N=C/c1ccc(OS(=O)(=O)c2ccc(C)cc2)c(OC)c1	.	.	.	-6	-28*	9
O=C(C[C@H]1CC[C@H](NC(=O)Nc2ccc(C(F)(F)F)cc2)[C@H](CO)O1)NCc1cc(F)cc(F)c1	-11	0	0	.	1	-3
CC(C)n1c(=S)[nH]c2cc(Cl)ccc21	.	.	0	2	6	69*
CN(C)c1cccc(C(=O)NNC(=O)CSc2ccccc2)c1	0	2	0	-2	0	5
CO[C@@H]1CN(C)C(=O)c2cc(NS(C)(=O)=O)ccc2OC[C@H](C)N(Cc2ccccn2)C[C@H]1C	.	.	.	.	0	-21
